# Only some compounds are listed: those with a hit (about 2.9% of all), similar ones and a draw of the others.
# HIV Env fusion: HIV envelope-mediated fusion inhibition | HeLa-JRFL Env/CEM21 cell fusion, luciferase | inhibition, % at 12.3 µM | hit rate 1.1% among 360,000;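 active means mean replicate inhibition score of at least 50 and every replicate individually at or above 50; inconclusive means only one of the two criteria met; inactive means mean below 50 and not all replicates reaching 50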;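 further: 0% = plate neutral controls and 100% = maraviroc near 300 nM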
# dFosB activator: enhances mouse delta FosB homodimer DNA binding; P13346; purified delta FosB, TAMRA-CDK5 oligo fluorescence polarization; percent of positive-control signal above neutral wells; activation, % at 25 µM; hit rate 0.99% among 340,000; AID 493131;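 active means mean activation above about 17%, with every replicate also reaching it, limit read from the data, passing the limit was not always enough; inconclusive means only one of the two conditions met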
# Target sequence (P13346 whole entry, looked up): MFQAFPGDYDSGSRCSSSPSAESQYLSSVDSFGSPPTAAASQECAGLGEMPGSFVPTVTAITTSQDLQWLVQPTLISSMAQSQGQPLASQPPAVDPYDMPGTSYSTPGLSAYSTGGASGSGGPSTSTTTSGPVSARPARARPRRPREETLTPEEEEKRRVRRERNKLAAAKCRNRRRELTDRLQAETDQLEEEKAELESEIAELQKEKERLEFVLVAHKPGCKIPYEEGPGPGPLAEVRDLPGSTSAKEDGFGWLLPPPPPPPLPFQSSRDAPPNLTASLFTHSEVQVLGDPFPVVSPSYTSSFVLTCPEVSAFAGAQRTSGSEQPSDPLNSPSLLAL
# GSIS activator: primary screen for activators of insulin secretion dependent on glucose, INS-1E cells, GLuc reporter luminescence | INS-1E GLuc reporter insulin secretion, 2-3 h | activation, % at 16.6 µM | hit rate 0.61% among 370,000 | AID 743287;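 active means lowest replicate activation of at least 40%, so every replicate reaches that level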;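 further: 0% = median of neutral control wells and 100% = median of IBMX positive control wells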
# CDK5 p35 inh: blocks human CDK5/p35 kinase activity; Recombinant CDK5/p35, ADP-Glo luminescence, 60 min; hit rate 0.01% among 330,000; Q00535+Q15078; inhibition, % at 10 µM;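 active means highest replicate inhibition of at least 50% and at least 75% of replicates reaching 50%; inconclusive means only one of the two criteria met; inactive means both criteria failed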;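 further: plate controls were DMSO neutral control for no effect and GW8510 at 10 µM for full effect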
# PAX8 reporter: lowers PAX8-driven luciferase in RMG-I cells; hit rate 1.2% among 360,000; RMG-I TPO-luciferase reporter, SteadyGlo, 24 h; inhibition, % at 12.6 µM;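 active means mean replicate inhibition at least 60% with every replicate also reaching 60%; inconclusive means only one of the two criteria is met; inactive means mean below 60% and not all replicates reaching 60%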;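 further: luciferase light reporting Pax8 driven TPO promoter activity; plate controls were median of neutral control wells for no effect and mitoxantrone controls for full effect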
# Cneo AK release: causes C. neoformans cell lysis | adenylate kinase release luminescence, 4 h; normalised: neutral wells 0, clomiphene wells 100 | lysis activity, % at 15 µM | hit rate 0.2% among 360,000 | AID 651654;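 active means mean lysis activity across replicates of at least 80%, whatever share of replicates individually reach that level; inactive means mean lysis activity below 80%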
#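 Test system: log-phase Cryptococcus neoformans yeast cells. Input: 5 × 10^6 yeast cells/mL. Medium: fresh YPD growth medium. Doses: single dose. Incubation: static 4 h at 37 °C with compound, 1 h detection. Measured by: luminescent adenylate kinase detection reagent. Read-out: signal increase indicating cell lysis. Benchmarks: Clomiphene.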
# An asterisk follows results filed as active; ? = inconclusive; / = no result given; [ ] = another dose, or the depositor's remark.
SMILES,HIV Env fusion,dFosB activator,GSIS activator,CDK5 p35 inh,PAX8 reporter,Cneo AK release
CNC[C@H]1Oc2c(NC(=O)Nc3ccc(F)cc3)cccc2C(=O)N([C@H](C)CO)C[C@@H]1C,/,/,15.6,/,0.0,-3.5
Cc1ccc(NS(=O)(=O)c2ccc(NC(=O)c3ccc(-c4ccccc4)cc3)cc2)c(C)c1,/,54.4*,/,2.2,/,-5.1
CCC(=O)N(C)C[C@H]1Oc2cc(-c3ccc(C)cc3)ccc2S(=O)(=O)N([C@@H](C)CO)C[C@@H]1C,-4.5[16.7 µM],/,-21.9,/,/,-2.4
CC(=O)Nc1cc(-c2cccc(C(=O)NCCN(C)C)c2)cn2c(-c3ccccc3)cnc12,-4.3,/,-6.3,/,7.8,1.9
CC(=O)C1=C(O)C(=O)N(CCc2ccccc2)C1c1ccccc1[N+](=O)[O-] (configuration not stated),/,-4.6,6.3,-3.6,122.0*,/
Cc1noc(C)c1S(=O)(=O)N(C)C[C@@H]1Oc2ccc(NC(=O)Nc3cccc4ccccc34)cc2CC(=O)N([C@H](C)CO)C[C@H]1C,0.9[16.7 µM],/,6.0,/,-9.8,-1.8
O=[N+]([O-])c1ccc(-c2ccc(/C=N/Nc3nc(NCc4ccccc4)nc(N4CCOCC4)n3)o2)cc1,-21.6,20.8*,-9.3,-2.1,45.7,/
CC(C)CCn1c(N2CCCC2)nc2c1c(=O)[nH]c(=O)n2C,-9.0,3.0,45.6*,0.7,8.1,0.3
Cc1ccc(S(=O)(=O)N(C)C[C@@H]2Oc3ccc(NC(=O)CCC(F)(F)F)cc3C(=O)N([C@@H](C)CO)C[C@@H]2C)cc1,?,/,2.5,/,-4.7,0.1
COc1ccccc1C(=O)Nc1c2c(nn1-c1ccc(Cl)cc1)CS(=O)(=O)C2,-1.6,2.5,2.3,-5.8,7.7,11.5
CN(Cc1ccccc1)C1=CC(=[N+]2CCCCC2)CC(C)(C)C1,44.5,-11.1,-46.1,2.8,74.3*,-0.5
CCOc1ccc(/C=N/NC(=O)c2cc(-c3ccco3)nc3ccccc23)cc1,-20.3,0.9,68.5*,-2.0,11.2,/
C[C@H](CO)N1C[C@H](C)[C@H](CN(C)S(=O)(=O)c2ccc(C#N)cc2)Oc2ncc(C#Cc3ccc(C(F)(F)F)cc3)cc2C1=O,/,/,-23.0,/,74.3*,/
C[C@@H]1CN([C@H](C)CO)S(=O)(=O)c2ccc(C#Cc3ccccn3)cc2O[C@H]1CN(C)Cc1ccccc1,3.5[16.7 µM],/,-18.6,/,/,91.5*
CC(C)(C)S(=O)N1Cc2cc(C(=O)NCCCN3CCOCC3)nc(-c3cccc(C#CCC4CCCC4)c3)c2[C@@H]1CCO (some centres not stated),21.5[16.7 µM],/,-19.3,/,82.0*,18.0
CC(C)NC(=O)Nc1ccc2c(c1)CC(=O)N([C@H](C)CO)C[C@@H](C)[C@@H](CN(C)Cc1ccc(Oc3ccccc3)cc1)O2,/,/,-20.3,/,27.8,104.7*
COCC(=O)N(C)C[C@@H]1Oc2ncc(-c3ccc(C)cc3)cc2C(=O)N([C@H](C)CO)C[C@H]1C,-2.1[16.7 µM],/,6.2,/,/,0.1
COc1ccc2c(c1)[C@]1(C(=O)N2C)C2=C(CCCC2=O)Oc2cc(C)oc(=O)c21,64.7*,/,14.5,/,6.1,/
O=c1cc(-c2ccc(O)cc2)oc2ccc3ccccc3c12,/,-51.8,-14.1,11.5,110.3*,-5.9
CCCCC(=O)Nc1cc2nn(-c3ccc(OC)cc3)nc2cc1C,/,2.5,10.3,0.5,/,-1.8
C[C@@H]1CCCCO[C@H](CN(C)C(=O)Nc2cccc3ccccc23)[C@@H](C)CN([C@@H](C)CO)C(=O)c2cc(NC(=O)C3CCCCC3)ccc2O1,-71.3[16.7 µM],/,-1.2,/,30.3,-3.0
Cc1ccc(S(=O)(=O)N(C)C[C@@H]2OCCCC[C@H](C)Oc3ccc(NS(=O)(=O)c4ccc(F)cc4)cc3C(=O)N([C@H](C)CO)C[C@H]2C)cc1,8.1[16.7 µM],/,-21.0,/,87.0*,2.5
CC(=O)Nc1cccc(-n2c(=O)n(Cc3ccccc3)c(=O)c3[nH]cnc32)c1,-49.8,-1.7,42.9*,1.8,-11.9,-1.1
C[C@@H]1CN([C@H](C)CO)C(=O)Cc2cc(NC(=O)Nc3ccc4c(c3)OCO4)ccc2O[C@H]1CN(C)S(=O)(=O)c1cn(C)cn1,-8.2[16.7 µM],/,21.2,/,-1.7,-2.8
CC=Cc1ccc2n(c1=O)C[C@H]1[C@H](CO)[C@@H](C(=O)NCC)N(Cc3cocn3)[C@@H]21 (mixture of isomers),/,/,6.2,/,/,1.6
SMILES,HIV Env fusion,dFosB activator,GSIS activator,CDK5 p35 inh,PAX8 reporter,Cneo AK release
O=S(=O)(c1cccc(F)c1)N1CC[C@@H]2[C@@H](CO)Nc3ccc(C#Cc4cccc(F)c4)cc3[C@@H]21,/,/,-2.2,/,12.6,-9.7
COCCNC(=O)C[C@H]1CC[C@H]2[C@H](COc3ccc(NC(=O)c4cc(C)on4)cc3C(=O)N2C)O1,/,/,8.5,/,-4.1,-0.5
Cc1cc(-c2nc3cccnc3s2)ccc1NS(=O)(=O)c1ccc2c(c1)OCCO2,-9.8,-10.1,10.0,5.2,-4.3,3.9
C(#Cc1ccccc1)C[N+]1(CC#Cc2cccc3ccccc23)CCCC1,33.2,-8.4,-20.7,-2.0,63.4*,/
Cc1c(NC(=O)c2cccs2)cccc1-c1nc2ccccc2s1,2.1,-6.5,19.2,-0.8,-12.3,/
COc1ccccc1C(=O)Nc1ccc2c(c1)OC[C@H](C)NC[C@H](C)[C@@H](OC)CN(C)C2=O,/,/,18.1,/,/,/
O=C(C[C@@H]1CC[C@@H]2[C@H](COC[C@H](O)CN2S(=O)(=O)c2cccc(Cl)c2)O1)NCCCN1CCOCC1,/,/,4.6,/,/,-1.4
CCC/C=C/c1ccc(CN2C(CC(C)C)C(=O)N(Cc3cn(CC4CCCCC4)nn3)CCS2(=O)=O)cc1 (configuration not stated),89.3*,/,-7.8,/,8.1,-1.7
Cc1ccc(C(=O)c2sc(Nc3ccccc3)c(C#N)c2N)cc1,5.1,-8.5,42.7*,1.2,30.3,/
O=C(CSc1nc2ccccc2[nH]1)NCc1ccc2c(c1)OCO2,/,-1.3,7.6,-1.5,/,/
Cc1ccc(-c2nc(CSCC(=O)NCc3cccnc3)c(C)o2)cc1,58.1*,-7.3,/,-1.1,/,-0.1
COCC(=O)N(C)C[C@@H]1Oc2cc(C#C[C@@H](C)O)ccc2S(=O)(=O)N([C@@H](C)CO)C[C@@H]1C,1.3[16.7 µM],/,15.7,/,/,-7.0
C[C@@H]1CN([C@H](C)CO)C(=O)c2cc(NC(=O)c3ccncc3)ccc2O[C@@H]1CN(C)C(=O)Nc1cccc2ccccc12,5.0[16.7 µM],/,15.1,/,10.3,65.1
O=C(C[C@H]1CC[C@H](NC(=O)Nc2ccc(F)cc2)[C@H](CO)O1)NCc1cccc(F)c1,14.8[16.7 µM],/,10.8,/,/,-1.7
CN(C)CC(=O)N1CCCCN2[C@H](CO)[C@H](c3ccc(/C=C/c4ccccc4)cc3)[C@H]2C1,/,/,21.3,/,78.1*,1.8
Cc1ccc(S(=O)(=O)N(C)C[C@H]2Oc3ccc(NC(=O)Cc4ccccc4)cc3C(=O)N([C@H](C)CO)C[C@@H]2C)cc1,/,/,-14.6,/,83.9*,-3.4
COc1ccc(S(=O)(=O)N(C)C[C@@H]2OCCCC[C@H](C)Oc3ccc(NC(=O)NC4CCCCC4)cc3C(=O)N([C@@H](C)CO)C[C@H]2C)cc1,-6.7[16.7 µM],/,-18.8,/,16.5,-0.5
CO[C@@H](CN(C)Cc1cc(F)ccc1F)[C@H](C)CN([C@H](C)CO)S(=O)(=O)c1ccc(F)cc1,12.9[16.7 µM],/,9.1,/,-5.5,1.6

# High-throughput results (PubChem BioAssay)
